Measured values reported in publication PMC4091728 (Chembiochem : a European journal of chemical biology, 2014).

How the values were obtained:
[1] = test system: Trypanosoma cruzi (CA-I/72 trypomastigotes) in mouse C2C12 myoblasts; test: EC50 in cell-based assay using T. cruzi-infected mouse C2C12 myoblasts; details: highest concentration 10 μM
TcCYP51 = TcCYP51 (Trypanosoma cruzi, UniProt Q7Z1V1); test: Binding affinity by UV-vis spectroscopy
Procedure, shortened: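 Recombinant TcCYP51 at 1 μM in 100 mM potassium phosphate, pH 7.5, with 10% glycerol, at 23°C, in a 1-cm quartz cuvette. Titrated stepwise with test compound from a 100 μM DMSO stock, with equal solvent added to the reference cuvette. The absorbance shift between 425 and 390 nm was fitted to the quadratic tight-binding equation to give KD.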

TcCYP51, sequence (Q7Z1V1 whole entry): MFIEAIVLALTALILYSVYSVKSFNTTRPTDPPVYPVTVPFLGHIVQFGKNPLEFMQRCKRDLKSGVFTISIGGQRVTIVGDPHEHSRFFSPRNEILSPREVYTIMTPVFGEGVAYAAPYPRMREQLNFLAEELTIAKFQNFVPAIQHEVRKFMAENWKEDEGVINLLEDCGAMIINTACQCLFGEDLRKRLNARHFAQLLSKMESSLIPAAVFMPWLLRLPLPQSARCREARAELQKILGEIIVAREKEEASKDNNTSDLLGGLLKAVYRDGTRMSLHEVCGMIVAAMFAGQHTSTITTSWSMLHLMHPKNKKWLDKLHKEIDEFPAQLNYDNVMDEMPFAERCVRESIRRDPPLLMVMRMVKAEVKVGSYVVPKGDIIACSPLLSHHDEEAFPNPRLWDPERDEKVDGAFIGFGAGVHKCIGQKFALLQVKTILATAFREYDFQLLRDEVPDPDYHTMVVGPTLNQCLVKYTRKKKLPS

| SMILES | Kd (TcCYP51) [nM] | anti-T. cruzi potency in cell culture, in words [1] |
| --- | --- | --- |
| O=C(N[C@H](Cc1c[nH]c2ccccc12)C(=O)Nc1ccncc1)c1ccc(N2CCN(S(=O)(=O)C3CC3)CC2)cc1F [compound 10, (R)-N-(3-(1H-Indol-3-yl)-1-oxo-1-(pyridin-4-ylamino)propan-2-yl)-4-(4-(cyclopropylsulfonyl)piperazin-1-yl)-2-fluorobenzamide] | 25 ± 6 | failed to elicit T. cruzi inhibition in cell culture at ≤10 μM |
| N#Cc1ccc(S(=O)(=O)N2CCN(c3ccc(C(=O)N[C@H](Cc4c[nH]c5ccccc45)C(=O)Nc4ccncc4)c(F)c3)CC2)cc1 [compound 4, (R)-N-(3-(1H-Indol-3-yl)-1-oxo-1-(pyridin-4-ylamino)propan-2-yl)-4-(4-((4-cyanophenyl)sulfonyl)piperazin-1-yl)-2-fluorobenzamide] | 47 ± 19 |  |
| COC(=O)c1sccc1S(=O)(=O)N1CCN(c2ccc(C(=O)N[C@H](Cc3c[nH]c4ccccc34)C(=O)Nc3ccncc3)c(F)c2)CC1 [compound 7, (R)-methyl 3-((4-(4-((3-(1H-Indol-3-yl)-1-oxo-1-(pyridin-4-ylamino)propan-2-yl)carbamoyl)-3-fluorophenyl)piperazin-1-yl)sulfonyl)thiophene-2-carboxylate] | 20 ± 7 | inhibited T. cruzi at the low micromolar concentrations |
| CS(=O)(=O)N1CCN(c2ccc(C(=O)N[C@H](Cc3c[nH]c4ccccc34)C(=O)Nc3ccncc3)c(F)c2)CC1 [compound 11, (R)-N-(3-(1H-Indol-3-yl)-1-oxo-1-(pyridin-4-ylamino)propan-2-yl)-2-fluoro-4-(4-(methylsulfonyl)piperazin-1-yl)benzamide] | 19 ± 4 | failed to elicit T. cruzi inhibition in cell culture at ≤10 μM |
| O=C(O)c1ccc(S(=O)(=O)N2CCN(c3ccc(C(=O)N[C@H](Cc4c[nH]c5ccccc45)C(=O)Nc4ccncc4)c(F)c3)CC2)cc1 [compound 8, (R)-4-((4-(4-((3-(1H-Indol-3-yl)-1-oxo-1-(pyridin-4-ylamino)propan-2-yl)carbamoyl)-3-fluorophenyl)piperazin-1-yl)sulfonyl)benzoic acid] | 20 ± 7 | failed to elicit T. cruzi inhibition in cell culture at ≤10 μM |
| O=C(N[C@H](Cc1c[nH]c2ccccc12)C(=O)Nc1ccncc1)c1ccc(N2CCN(S(=O)(=O)c3cccnc3)CC2)cc1F [compound 5, (R)-N-(3-(1H-Indol-3-yl)-1-oxo-1-(pyridin-4-ylamino)propan-2-yl)-2-fluoro-4-(4-(pyridin-3-ylsulfonyl)piperazin-1-yl)benzamide] | 15 ± 6 | inhibited T. cruzi at the low micromolar concentrations |

The next molecules have a lower Kd (TcCYP51) than those just listed; values first:

| Kd (TcCYP51) [nM] | SMILES | anti-T. cruzi potency in cell culture, in words [1] |
| --- | --- | --- |
| ≤ 10 | O=C(N[C@H](Cc1c[nH]c2ccccc12)C(=O)Nc1ccncc1)c1ccc(N2CCN(S(=O)(=O)c3ccc(C(F)(F)F)cc3)CC2)cc1F [compound 6, (R)-N-(3-(1H-Indol-3-yl)-1-oxo-1-(pyridin-4-ylamino)propan-2-yl)-2-fluoro-4-(4-((4-(trifluoromethyl)phenyl)sulfonyl)piperazin-1-yl)benzamide] | inhibited T. cruzi at the low micromolar concentrations |
| ≤ 10 | O=C(N[C@H](Cc1c[nH]c2ccccc12)C(=O)Nc1ccncc1)c1ccc(N2CCN(S(=O)(=O)c3cccs3)CC2)cc1F [compound 3, (R)-N-(3-(1H-Indol-3-yl)-1-oxo-1-(pyridin-4-ylamino)propan-2-yl)-2-fluoro-4-(4-(thiophen-2-ylsulfonyl)piperazin-1-yl)benzamide] | sub-nanomolar |
| ≤ 10 | O=C(N[C@H](Cc1c[nH]c2ccccc12)C(=O)Nc1ccncc1)c1ccc(N2CCN(S(=O)(=O)c3ccsc3C(=O)O)CC2)cc1F [compound 9, (R)-3-((4-(4-((3-(1H-Indol-3-yl)-1-oxo-1-(pyridin-4-ylamino)propan-2-yl)carbamoyl)-3-fluorophenyl)piperazin-1-yl)sulfonyl)thiophene-2-carboxylic acid] | failed to elicit T. cruzi inhibition in cell culture at ≤10 μM |
